Source: ChEMBL document CHEMBL1141590, “Development of peptidomimetics with a vinyl sulfone warhead as irreversible falcipain-2 inhibitors” (J Med Chem, 2008)
pIC50, pKi: −log10 of the molar value.

Key:
[1] = biological target: T1, Falcipain 2 (Plasmodium falciparum) (UniProt Q9N6S8); assay: (§1) Inhibition of Plasmodium falciparum recombinant falcipain-2
T1 sequence (whole entry): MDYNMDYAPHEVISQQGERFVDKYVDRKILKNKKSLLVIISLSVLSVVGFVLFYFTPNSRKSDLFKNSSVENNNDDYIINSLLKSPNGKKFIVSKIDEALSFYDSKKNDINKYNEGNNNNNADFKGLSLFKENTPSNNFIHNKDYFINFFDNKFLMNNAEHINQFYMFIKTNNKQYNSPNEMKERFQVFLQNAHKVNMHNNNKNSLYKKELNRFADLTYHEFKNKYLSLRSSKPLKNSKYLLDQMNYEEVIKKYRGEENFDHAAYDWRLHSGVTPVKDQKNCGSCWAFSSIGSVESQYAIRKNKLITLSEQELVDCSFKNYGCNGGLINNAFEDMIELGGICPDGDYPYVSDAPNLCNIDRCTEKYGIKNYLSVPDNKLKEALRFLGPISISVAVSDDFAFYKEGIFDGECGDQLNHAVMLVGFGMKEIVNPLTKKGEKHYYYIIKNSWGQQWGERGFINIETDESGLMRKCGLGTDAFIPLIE
How it was run: (§2)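 Recombinant FP-2 in 100 mM sodium acetate pH 5.5, 10 mM DTT; Cbz-Phe-Arg-AMC 32 µM, fluorescence (ex 365/em 460 nm) monitored continuously 20 min at room temperature. Seven inhibitor levels within 0–10 µM; kobs from progress-curve fits, hyperbolic fit gave kinac and Kiapp, corrected with Km 21.5 µM; k2nd = kinac/Kinac. Two independent runs, each in duplicate.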

Falcipain 2 = biological target: T2, Falcipain 2 (Plasmodium falciparum, UniProt Q9N6S8); assay: as §1; how it was run: as §2
T2 sequence (Q9N6S8 whole entry): T1 sequence (whole entry)

Plasmodium falciparum = assay: Antiplasmodial activity against Plasmodium falciparum 3D7 after 72 hrs in Malstat assay; assay type: functional, organism-based; settings: 3D7, 72 h
How it was run: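 Synchronized ring-stage P. falciparum 3D7 plated at 1% parasitemia with compounds (in DMSO) at 1 nM–100 µM; 0.5% v/v DMSO alone as negative control. Cultured in vitro 72 h, then viability read by Malstat assay (parasite lactate dehydrogenase activity); dose-dependent effect quantified.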

Cathepsin B = Cathepsin B (Homo sapiens, UniProt P07858); assay: Inhibition of human cathepsin B
How it was run: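 Cathepsin B continuous progress-curve assay with Cbz-Phe-Arg-AMC at 80 µM; Kiapp corrected to zero substrate using Km 150 µM to give Kinac. Two independent runs, each in duplicate.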

Procathepsin L = Procathepsin L (Homo sapiens, UniProt P07711); assay: Inhibition of human cathepsin L
How it was run: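 Cathepsin L continuous progress-curve assay with Cbz-Phe-Arg-AMC at 5 µM; Kiapp corrected to zero substrate using Km 6.5 µM to give Kinac. Two independent runs, each in duplicate.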

SMILES | Kinact [1] | pKi (Falcipain 2) | pIC50 (Plasmodium falciparum) | pKi (Cathepsin B) | Kinact (Cathepsin B) | pKi (Procathepsin L) | Kinact (Procathepsin L) | pIC50 (Falcipain 2)
CCS(=O)(=O)/C=C/[C@H](CCc1ccccc1)NC(=O)CN1C(=O)[C@@H](COC(=O)Nc2ccc(Cl)cc2C(F)(F)F)N=C(c2ccccc2)c2ccccc21 | 0.1 min⁻¹ | 6.49 | 5.04 | 5.36 | 0.045 min⁻¹ | 4.87 | 0.1 min⁻¹ | –
O=C(CN1C(=O)[C@@H](COC(=O)Nc2ccc(Cl)cc2C(F)(F)F)N=C(c2ccccc2)c2ccccc21)N[C@H]1CC(=O)OC1O (some centres not stated) | – | – | – | – | – | – | – | 5.10
CS(=O)(=O)/C=C/CNC(=O)CN1C(=O)[C@@H](COC(=O)Nc2ccc(Cl)cc2C(F)(F)F)N=C(c2ccccc2)c2ccccc21 | 0.059 min⁻¹ | 6.43 | 4.74 | 4.96 | 0.048 min⁻¹ | – | – | 5.10
COc1ccc(S(=O)(=O)/C=C/CNC(=O)CN2C(=O)C(COC(=O)Nc3ccc(Cl)cc3C(F)(F)F)N=C(c3ccccc3)c3ccccc32)cc1 (configuration not stated) | 0.031 min⁻¹ | 6.92 | < 4.00 | 5.23 | 0.059 min⁻¹ | 4.85 | 0.1 min⁻¹ | 5.10
CCS(=O)(=O)/C=C/CNC(=O)CN1C(=O)[C@@H](COC(=O)Nc2ccc(Cl)cc2C(F)(F)F)N=C(c2ccccc2)c2ccccc21 | 0.027 min⁻¹ | 6.96 | 4.25 | 5.37 | 0.039 min⁻¹ | – | – | 5.10
CC(C)C[C@H](NC(=O)[C@H]1O[C@@H]1C(=O)O)C(=O)NCCCCN=C(N)N [E-64] | 0.46 min⁻¹ | 6.54 | 5.28 | – | – | – | – | –
O=C(CN1C(=O)[C@@H](COC(=O)Nc2ccc(Cl)cc2C(F)(F)F)N=C(c2ccccc2)c2ccccc21)NC/C=C/S(=O)(=O)c1ccccc1 | 0.033 min⁻¹ | 6.85 | 4.64 | 5.34 | 0.047 min⁻¹ | 4.66 | 0.16 min⁻¹ | 5.10

The next lines start with results.

Kinact [1] | pKi (Falcipain 2) | pIC50 (Plasmodium falciparum) | pKi (Cathepsin B) | Kinact (Cathepsin B) | pKi (Procathepsin L) | Kinact (Procathepsin L) | SMILES | pIC50 (Falcipain 2)
0.034 min⁻¹ | 7.28 | 4.22 | 5.48 | 0.045 min⁻¹ | – | – | COc1ccc(S(=O)(=O)/C=C/[C@H](CCc2ccccc2)NC(=O)CN2C(=O)[C@@H](COC(=O)Nc3ccc(Cl)cc3C(F)(F)F)N=C(c3ccccc3)c3ccccc32)cc1 | –
0.11 min⁻¹ | 6.22 | 5.04 | 5.51 | 0.039 min⁻¹ | 5.15 | 0.12 min⁻¹ | O=C(CN1C(=O)[C@@H](COC(=O)Nc2ccc(Cl)cc2C(F)(F)F)N=C(c2ccccc2)c2ccccc21)N[C@H](/C=C/S(=O)(=O)c1ccccc1)CCc1ccccc1 | –
0.16 min⁻¹ | 6.41 | 4.26 | 4.84 | 0.064 min⁻¹ | – | – | CS(=O)(=O)/C=C/[C@H](CCc1ccccc1)NC(=O)CN1C(=O)[C@@H](COC(=O)Nc2ccc(Cl)cc2C(F)(F)F)N=C(c2ccccc2)c2ccccc21 | 5.10
